In brackets after ≈: the same amount, converted by molar mass. Activity calls are given as the source filed them.

For twelve compounds, Activity, MIC and Ratio results are on record in ChEMBL document CHEMBL1255247, “Induction of L1 and L2 beta-lactamases of Stenotrophomonas maltophilia” (2008).

Test [1] has as its system Stenotrophomonas maltophilia. The test can be described thus: Antibacterial activity against Stenotrophomonas maltophilia isolate KJ deficient in L2 beta lactamase gene at 50 ug/ml. The format is functional, organism-based.
The test system of test [2] is Stenotrophomonas maltophilia. The test can be described thus: Antibacterial activity against Stenotrophomonas maltophilia isolate KJ deficient in L2 beta lactamase gene by Etest. The format is functional.
In test [3] the test system is Stenotrophomonas maltophilia. The test can be described thus: Antibacterial activity against Stenotrophomonas maltophilia isolate KJ deficient in L1 beta lactamase gene at 50 ug/ml. In kind it is functional, organism-based.
The subject of test [4] is Stenotrophomonas maltophilia. The test can be described thus: Antibacterial activity against Stenotrophomonas maltophilia isolate KJ by Etest. In kind it is functional.
Test [5] concerns Stenotrophomonas maltophilia. The test can be described thus: Antibacterial activity against Stenotrophomonas maltophilia isolate KJ deficient in L1 beta lactamase gene by Etest. The format is functional.
Test [6] concerns Stenotrophomonas maltophilia. The test can be described thus: Ratio of induction of xylE gene expression in Stenotrophomonas maltophilia isolate KJ deficient in L1 beta lactamase gene to induction of xylE gene expression in Stenotrophomonas maltophilia isolate KJ deficient in L2 beta lactamase gene assessed as catechol 2,3-dioxygenase activity at 50 ug/ml. The format is functional.

Test [7] deals with Stenotrophomonas maltophilia. The test can be described thus: Induction of xylE gene expression in Stenotrophomonas maltophilia isolate KJ deficient in L2 beta lactamase gene assessed maximum catechol 2,3-dioxygenase activity at 1 ug/ml. In kind it is functional, organism-based. The procedure, abridged: (§1)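 xylE (catechol 2,3-dioxygenase) reporter induction in the L1 or L2 knockout of strain KJ. Overnight cultures were diluted to OD450 0.15 and grown 0.5 h at 37°C, then exposed to β-lactam inducer (default 50 μg/ml, 2.5 h). C23O activity was read in intact cells with OD450. 1 U = 1 nmol substrate/min; specific activity is U per A450 unit. Each experiment was run ≥3 times.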

For test [8], the system named is Stenotrophomonas maltophilia. The test can be described thus: Induction of xylE gene expression in Stenotrophomonas maltophilia isolate KJ deficient in L1 beta lactamase gene assessed maximum catechol 2,3-dioxygenase activity at 50 ug/ml after 3 hrs. The format is functional, organism-based. The procedure, abridged:
as §1

The subject of test [9] is Stenotrophomonas maltophilia. The test can be described thus: Induction of xylE gene expression in Stenotrophomonas maltophilia isolate KJ deficient in L2 beta lactamase gene assessed maximum catechol 2,3-dioxygenase activity at 50 ug/ml after 2.5 hrs. In kind it is functional, organism-based. The procedure, abridged: as §1
In test [10] the test system is Stenotrophomonas maltophilia. The test can be described thus: Induction of xylE gene expression in Stenotrophomonas maltophilia isolate KJ deficient in L1 beta lactamase gene assessed maximum catechol 2,3-dioxygenase activity at 1 ug/ml. The format is functional, organism-based. The procedure, abridged:
as §1

In test [11] the test system is Stenotrophomonas maltophilia. The test can be described thus: Antibacterial activity against Stenotrophomonas maltophilia isolate KJ deficient in L1 beta lactamase gene at 16 ug/ml. The format is functional, organism-based.
Test [12] has as its system Stenotrophomonas maltophilia. The test can be described thus: Ratio of induction of xylE gene expression in Stenotrophomonas maltophilia isolate KJ deficient in L1 beta lactamase gene to induction of xylE gene expression in Stenotrophomonas maltophilia isolate KJ deficient in L2 beta lactamase gene assessed as catechol 2,3-dioxygenase activity at 16 ug/ml. In kind it is functional.

Test [13] deals with Stenotrophomonas maltophilia. The test can be described thus: Antibacterial activity against Stenotrophomonas maltophilia isolate KJ deficient in L2 beta lactamase gene at 8 ug/ml. In kind it is functional, organism-based.
In test [14] the test system is Stenotrophomonas maltophilia. The test can be described thus: Ratio of induction of xylE gene expression in Stenotrophomonas maltophilia isolate KJ deficient in L1 beta lactamase gene to induction of xylE gene expression in Stenotrophomonas maltophilia isolate KJ deficient in L2 beta lactamase gene assessed as catechol 2,3-dioxygenase activity at 8 ug/ml. The format is functional. The procedure, abridged:
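xylE reporter (C23O) assay in L1- or L2-knockout mutants of strain KJ. Overnight cultures diluted to OD450 0.15 and grown 0.5 h at 37°C, then exposed to β-lactam inducer, by default for 2.5 h. C23O activity measured in intact cells with OD450 recorded. Specific activity is nmol substrate converted/min per A450 unit. At least three repeats.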

For `CC1(C)S[C@@H]2[C@H](NC(=O)[C@H](N)c3ccccc3)C(=O)N2[C@H]1C(=O)O` [AMPICILLIN], the outcome in test [1] and in [3] was inactive. Further, the MIC in test [2], in test [4] and in test [5] was greater than 2050 µg/mL in each case. Also, the Ratio in test [6] turned out to be 0.9.
As for `C[C@@H](O)[C@H]1C(=O)N2C(C(=O)O)=C(S[C@@H]3CN[C@H](C(=O)N(C)C)C3)[C@H](C)[C@H]12` [MEROPENEM], the MIC (usually the smallest concentration in the dilution series that meets the test's criterion for growth inhibition) was greater than 32 µg/mL in test [2], greater than 32 µg/mL in [4] and 0.5 µg/mL (≈ 1.3 µM) in test [5].
As for `CO/N=C(\C(=O)N[C@@H]1C(=O)N2C(C(=O)O)=C(COC(N)=O)CS[C@H]12)c1ccco1` [CEFUROXIME], the result in test [1] and in test [3] was inactive. Besides, the results for the MIC in [2], in test [4] and in test [5] were 1020 µg/mL (≈ 2410 µM), 2050 µg/mL (≈ 4830 µM) and 1020 µg/mL (≈ 2410 µM), respectively. Moreover, the result in [7], in [8], in [9] and in test [10] was Active. The Ratio in test [6] is 2.4.
For `CO/N=C(\C(=O)N[C@@H]1C(=O)N2C(C(=O)O)=C(COC(C)=O)CS[C@H]12)c1csc(N)n1` [CEFOTAXIME], the result in test [1] and in test [3] was inactive. Moreover, the MIC in [2] is 128 µg/mL (≈ 281 µM); in test [4] it was 256 µg/mL (≈ 562 µM); in [5] it was 128 µg/mL (≈ 281 µM). The Ratio in [6] was 3.2.
With `C[C@@H](O)[C@H]1C(=O)N2C(C(=O)O)=C(SCCNC=N)C[C@H]12` [IMIPENEM ANHYDROUS], the MIC in test [2] is greater than 32 µg/mL; in test [4], greater than 32 µg/mL; in [5], 8 µg/mL (≈ 26.7 µM).
For `CC1(C)S[C@@H]2[C@H](NC(=O)C(C(=O)O)c3ccccc3)C(=O)N2[C@H]1C(=O)O` (some centres undefined) [CARBENICILLIN], the outcome in test [1] and in [3] was inactive. In addition, the MIC is 64 µg/mL (≈ 169 µM) in [2], 1020 µg/mL (≈ 2710 µM) in [4] and 1020 µg/mL (≈ 2710 µM) in [5]. Further, the Ratio in test [6] is recorded as 3.4.
With `CO[C@@]1(NC(=O)Cc2cccs2)C(=O)N2C(C(=O)O)=C(COC(N)=O)CS[C@@H]21` [CEFOXITIN], the result in test [1] and in test [3] was inactive. Also, the MIC turned out to be 1020 µg/mL (≈ 2400 µM) in [2], 1020 µg/mL (≈ 2400 µM) in test [4] and 128 µg/mL (≈ 299 µM) in [5]. In [6], the Ratio was 0.2.
In the case of `CO/N=C(\C(=O)N[C@@H]1C(=O)N2C(C(=O)O)=C(CSc3nc(=O)c(O)nn3C)CS[C@H]12)c1csc(N)n1` [CEFTRIAXONE], the result in test [1] and in test [3] was inactive. The results for the MIC in test [2], in [4] and in test [5] were 128 µg/mL (≈ 231 µM), 256 µg/mL (≈ 462 µM) and 128 µg/mL (≈ 231 µM), respectively. In addition, the Ratio in [6] is given as 5.5.
Take `CCN1CCN(C(=O)N[C@@H](C(=O)N[C@@H]2C(=O)N3[C@@H]2SC(C)(C)[C@@H]3C(=O)O)c2ccccc2)C(=O)C1=O` [PIPERACILLIN]: the outcome in test [1] and in test [3] was inactive. Moreover, the figures for the MIC in test [2], in [4] and in [5] were 512 µg/mL (≈ 989 µM), 1020 µg/mL (≈ 1980 µM) and 256 µg/mL (≈ 495 µM), respectively. Moreover, the Ratio in test [6] is 1.7.
For `CO/N=C(\C(=O)N[C@@H]1C(=O)N2C(C(=O)[O-])=C(C[N+]3(C)CCCC3)CS[C@H]12)c1csc(N)n1` [CEFEPIME], the MIC amounted to 4 µg/mL (≈ 8.32 µM) in test [2], 64 µg/mL (≈ 133 µM) in test [4] and 64 µg/mL (≈ 133 µM) in test [5].
As to `CCN1CCN(C(=O)N[C@@H](C(=O)N[C@@H]2C(=O)N3C(C(=O)O)=C(CSc4nnnn4C)CS[C@H]23)c2ccc(O)cc2)C(=O)C1=O` [CEFOPERAZONE], the figures for the MIC in test [2], in test [4] and in test [5] were 64 µg/mL (≈ 99.1 µM), 128 µg/mL (≈ 198 µM) and 32 µg/mL (≈ 49.6 µM), respectively. Also, the result in [11] was Active. Further, the Ratio in test [12] came to 1.4.
As for `C[C@H]1[C@H](NC(=O)/C(=N\OC(C)(C)C(=O)O)c2csc(N)n2)C(=O)N1S(=O)(=O)O` [AZTREONAM], the result in test [13] was Active. Further, the Ratio in [14] was determined as 7.9. Besides, the MIC in test [4] and in test [5] was greater than 2050 µg/mL in each case.
